Results on 34 compounds are retold here after ChEMBL document CHEMBL1157420, “2-phenyl-4-piperazinylbenzimidazoles: orally active inhibitors of the gonadotropin releasing hormone (GnRH) receptor” (Bioorg Med Chem, 2008).

The target of assay [1] is T1, Gonadotropin-releasing hormone receptor (Homo sapiens) (UniProt P30968).
T1 sequence (whole entry): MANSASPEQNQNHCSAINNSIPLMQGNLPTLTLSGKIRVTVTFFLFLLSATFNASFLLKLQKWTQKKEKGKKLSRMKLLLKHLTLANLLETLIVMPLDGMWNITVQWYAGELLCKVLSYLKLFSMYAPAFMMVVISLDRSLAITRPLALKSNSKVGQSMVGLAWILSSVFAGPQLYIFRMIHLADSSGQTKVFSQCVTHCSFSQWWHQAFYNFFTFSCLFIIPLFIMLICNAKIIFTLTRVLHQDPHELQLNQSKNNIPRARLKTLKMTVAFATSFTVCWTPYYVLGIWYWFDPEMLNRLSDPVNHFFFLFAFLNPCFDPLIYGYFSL
As to the kind of experiment: Displacement of [125I]-(D-Trp6)LHRH from human recombinant GnRH receptor at 10 uM. Put shortly: (§1)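 Membranes from recombinant cells expressing human or rat GnRH receptor, made in 25 mM Tris-Cl pH 7.4 with 0.1% sodium azide and 0.1% BSA. 50 μg protein incubated with about 50,000 cpm 125I-(D-Trp6)-LHRH for 2 h at 4 °C, with increasing unlabeled competitor. Filtered on BSA-presoaked glass-fiber filters, washed twice, counted by gamma counter. Percent inhibition and IC50 derived.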
A general note: In a radioligand displacement assay an active substance lowers the binding of a labelled ligand.

Assay [2] has as its target T2, Gonadotropin-releasing hormone receptor (Homo sapiens, UniProt P30968).
T2 sequence (P30968 whole entry): T1 sequence (whole entry)
As to the kind of experiment: Displacement of [125I]-(D-Trp6)LHRH from human recombinant GnRH receptor. Put shortly: as §1

The target in assay [3] is T3, Gonadotropin-releasing hormone receptor (Rattus norvegicus, UniProt P30969).
T3 sequence (P30969 whole entry): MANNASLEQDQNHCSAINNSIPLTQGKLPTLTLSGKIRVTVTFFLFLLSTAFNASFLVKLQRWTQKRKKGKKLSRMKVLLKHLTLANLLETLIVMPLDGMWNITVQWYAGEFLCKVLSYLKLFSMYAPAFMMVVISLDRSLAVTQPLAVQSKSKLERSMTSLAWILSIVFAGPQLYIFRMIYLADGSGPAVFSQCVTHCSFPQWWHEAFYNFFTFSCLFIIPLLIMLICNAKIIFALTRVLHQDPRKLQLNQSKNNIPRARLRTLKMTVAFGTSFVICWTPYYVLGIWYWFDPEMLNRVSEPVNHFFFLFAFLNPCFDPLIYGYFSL
Put plainly: Antagonist activity at […] GnRH receptor in CO2 asphyxiated rat primary pituitary cells assessed as reduction in (D-Trp6)LHRH-induced LH release. In kind it is functional, cell-based, Pituitary gland cell. Put shortly: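 Anterior pituitaries from adult rats were minced, dissociated and plated at 30,000 cells/well in DMEM with 25 mM Hepes and 10% FBS, then cultured 72 h at 37 °C, 5% CO2. After washing, cells were treated 3 h in 0.1% BSA medium with an antagonist dose response plus an ED50 concentration of D-Trp6-LHRH. LH in medium measured by RIA; cell toxicity checked by CellTiter-Glo.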

The target of assay [4] is T2, Gonadotropin-releasing hormone receptor. Put plainly: Antagonist activity at human recombinant GnRH receptor assessed as reduction in (D-Trp6)LHRH-induced myo-(1,2)-[3H]inositol production. In kind it is functional. In short, it runs like this:
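Recombinant cells expressing human GnRH receptor, pre-labeled with myo-(1,2)-3H-inositol, incubated 1 h in medium with lithium chloride and D-Trp6-LHRH, with or without antagonist. Cells then lysed and labeled inositol phosphates separated from inositol by […] and counted. Run in triplicate, repeated in three independent experiments; IC50 derived.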

The target of assay [5] is T3, Gonadotropin-releasing hormone receptor. Put plainly: Displacement of [125I]-(D-Trp6)LHRH from rat recombinant GnRH receptor. In short, it runs like this:
as §1

In assay [6] the target is T4, Alpha-1A adrenergic receptor (Homo sapiens) (UniProt P35348).
T4 sequence (whole entry): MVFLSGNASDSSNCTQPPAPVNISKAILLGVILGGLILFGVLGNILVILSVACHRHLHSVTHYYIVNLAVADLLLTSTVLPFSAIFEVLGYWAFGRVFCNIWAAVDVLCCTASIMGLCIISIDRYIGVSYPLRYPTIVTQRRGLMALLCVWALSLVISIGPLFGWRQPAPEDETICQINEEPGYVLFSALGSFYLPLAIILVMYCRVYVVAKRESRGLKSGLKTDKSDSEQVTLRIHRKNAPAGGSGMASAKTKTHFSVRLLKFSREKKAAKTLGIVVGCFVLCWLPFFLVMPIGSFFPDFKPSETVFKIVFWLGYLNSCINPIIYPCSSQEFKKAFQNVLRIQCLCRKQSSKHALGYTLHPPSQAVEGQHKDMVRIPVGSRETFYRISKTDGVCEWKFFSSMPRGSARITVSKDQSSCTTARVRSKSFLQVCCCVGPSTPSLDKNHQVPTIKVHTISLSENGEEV
As to the kind of experiment: Binding affinity to alpha1 adrenergic receptor at 10 uM.

For assay [7], the target named is T5, 5-hydroxytryptamine receptor 1A (Homo sapiens) (UniProt P08908).
T5 sequence (whole entry): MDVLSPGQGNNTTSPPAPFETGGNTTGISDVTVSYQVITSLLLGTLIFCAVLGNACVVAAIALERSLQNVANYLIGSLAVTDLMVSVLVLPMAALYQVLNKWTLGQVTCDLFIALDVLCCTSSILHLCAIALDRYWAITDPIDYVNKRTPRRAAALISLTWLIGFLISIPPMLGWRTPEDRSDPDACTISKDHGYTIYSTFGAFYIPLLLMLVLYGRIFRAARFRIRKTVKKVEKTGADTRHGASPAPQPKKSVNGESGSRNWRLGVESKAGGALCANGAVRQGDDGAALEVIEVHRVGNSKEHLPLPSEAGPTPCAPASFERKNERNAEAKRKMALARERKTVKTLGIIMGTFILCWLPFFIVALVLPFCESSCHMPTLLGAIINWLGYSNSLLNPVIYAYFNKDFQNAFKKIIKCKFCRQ
Put plainly: Binding affinity to 5HT1A receptor at 10 uM.

The target in assay [8] is 5-hydroxytryptamine receptor 1D (Homo sapiens, UniProt P28221). Put plainly: Binding affinity to human 5HT1D receptor at 1000 nM.
Chain of 5-hydroxytryptamine receptor 1D (P28221 whole entry): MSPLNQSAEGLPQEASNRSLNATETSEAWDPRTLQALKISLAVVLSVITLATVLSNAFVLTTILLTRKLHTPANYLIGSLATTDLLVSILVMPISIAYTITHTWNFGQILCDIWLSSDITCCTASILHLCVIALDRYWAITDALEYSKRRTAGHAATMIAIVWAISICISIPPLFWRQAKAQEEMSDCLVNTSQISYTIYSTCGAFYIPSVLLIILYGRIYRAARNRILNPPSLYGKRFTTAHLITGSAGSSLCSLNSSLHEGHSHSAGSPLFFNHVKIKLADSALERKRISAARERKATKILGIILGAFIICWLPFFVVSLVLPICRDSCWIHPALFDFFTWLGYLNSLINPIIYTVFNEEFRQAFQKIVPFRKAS
Assay [9] concerns the target T6, 5-hydroxytryptamine receptor 1A (Homo sapiens, UniProt P08908).
T6 sequence (P08908 whole entry): T5 sequence (whole entry)
Put plainly: Binding affinity to human 5HT1A receptor.

The target in assay [10] is 5-hydroxytryptamine receptor 1B (Homo sapiens, UniProt P28222). Put plainly: Binding affinity to human 5HT1B receptor at 1000 nM.
Chain of 5-hydroxytryptamine receptor 1B (P28222 whole entry): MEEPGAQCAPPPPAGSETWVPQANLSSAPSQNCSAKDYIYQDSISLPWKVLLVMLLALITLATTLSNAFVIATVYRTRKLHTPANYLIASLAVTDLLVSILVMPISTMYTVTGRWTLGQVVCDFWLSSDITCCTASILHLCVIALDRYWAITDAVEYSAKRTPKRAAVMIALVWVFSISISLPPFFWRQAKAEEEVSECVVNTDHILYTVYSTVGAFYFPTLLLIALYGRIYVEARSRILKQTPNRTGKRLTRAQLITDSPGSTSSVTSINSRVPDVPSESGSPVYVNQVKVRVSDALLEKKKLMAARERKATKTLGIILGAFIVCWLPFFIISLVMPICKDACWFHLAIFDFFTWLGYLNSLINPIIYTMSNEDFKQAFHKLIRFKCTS

Consider `FC(F)(F)c1nc2c(N3CCN(CCc4cccc5[nH]c(=S)[nH]c45)CC3)cccc2[nH]1`, for which the Activity in assay [1] is 51%.

In general, IC50 refers to the concentration that gives 50% inhibition. As to `CC(C)(C)c1ccc(-c2nc3c(N4CCN(Cc5ccc6[nH]c(=O)c(=O)[nH]c6c5)CC4)cccc3[nH]2)cc1`, the IC50 in [2] was 4.9 nM; in assay [3], 25 nM; in assay [4], 1.7 nM; in [5], 40 nM.

Regarding `CC(C)(C)c1ccc(-c2nc3c(N4CCN(Cc5ccccc5)CC4)cccc3[nH]2)cc1`, the Activity in assay [1] is 6%.

Take `Cc1nc2c(N3CCN(CCOc4cccc5[nH]c(=S)[nH]c45)CC3)cccc2[nH]1`: the Activity in assay [1] was 10%.

As for `S=c1[nH]c2cccc(OCCN3CCN(c4cccc5[nH]cnc45)CC3)c2[nH]1`, in assay [1], the Activity stood at 5%.

For the compound `Cc1ccc(-c2nc3c(N4CCN(CCOc5cccc6[nH]c(=S)[nH]c56)CC4)cccc3[nH]2)c(C)c1`, the IC50 in [2] was 1200 nM.

For the compound `S=c1[nH]c2cccc(OCCN3CCN(c4cccc5nccnc45)CC3)c2[nH]1`, the Activity in [1] is 1%.

Turning to `Cn1c(C(F)(F)F)nc2c(N3CCN(CCOc4cccc5[nH]c(C(F)(F)F)nc45)CC3)cccc21`, the Activity in assay [1] was determined as 5%.

Consider `FC(F)(F)c1nc2cc(N3CCN(CCOc4cccc5[nH]c(=S)[nH]c45)CC3)ccc2[nH]1`, for which, in assay [1], the Activity worked out at 11%.

Take `FC(F)(F)c1nc2c(N3CCN(Cc4cccc5[nH]c(=S)[nH]c45)CC3)cccc2[nH]1`: the IC50 in assay [2] stood at 580 nM; in [4], 3400 nM; in assay [5], 51000 nM.

Consider `FC(F)(F)c1nc2c(N3CCN(Cc4cccc5nc(C(F)(F)F)[nH]c45)CC3)cccc2[nH]1`, for which the figures for the IC50 in assay [2], in [4] and in assay [5] were 9500 nM, 21000 nM and 64000 nM, respectively.

For the compound `CC(C)(C)c1ccc(-c2nc3c(N4CCN(Cc5cccc6[nH]c(=S)[nH]c56)CC4)cccc3[nH]2)cc1`, the IC50 in assay [2] was 6.2 nM; in assay [3], 240 nM; in assay [4], 14 nM; in [5], 110 nM. The Activity in [6] stood at 7%; in assay [7] it was 5%.

On to `CCc1ccc(-c2nc3c(N4CCN(CCOc5cccc6[nH]c(=S)[nH]c56)CC4)cccc3[nH]2)cc1`, for which the IC50 in assay [2] was 120 nM; in assay [4], 640 nM; in assay [5], 3900 nM.

Regarding `O=c1[nH]c2cccc(N3CCN(CCOc4cccc5nc(C(F)(F)F)[nH]c45)CC3)c2[nH]1`, the Activity in assay [1] was 8%.

As to `CC(C)(C)c1ccc(-c2nc3c(N4CCN(CCOc5cccc6nc(C(F)(F)F)[nH]c56)CC4)cccc3[nH]2)cc1`, the IC50 in [2] stood at 50 nM; in [4], 1200 nM; in [5], 710 nM.

The inhibition is the relative decrease from the control value, in per cent. By Ki is commonly meant a dissociation constant, usually derived from enzyme kinetics or from competition with a known ligand. With `FC(F)(F)c1nc2c(N3CCN(CCOc4cccc5[nH]c(=S)[nH]c45)CC3)cccc2[nH]1`, the inhibition in assay [8] and in assay [10] was 67% throughout. Also, the IC50 is 790 nM in assay [2], 76000 nM in assay [3], 4500 nM in assay [4] and 21000 nM in [5]. The Ki in assay [9] (read-out: Ki) stood at 2.8 nM.

For `CC(C)(C)c1ccc(-c2nc3c(N4CCN(Cc5cccc6[nH]c(=O)c(=O)[nH]c56)CC4)cccc3[nH]2)cc1`, the IC50 was determined as 5.7 nM in assay [2], 480 nM in assay [3], 24 nM in assay [4] and 72 nM in assay [5].

Take `Cc1ccc(-c2nc3c(N4CCN(CCOc5cccc6[nH]c(=S)[nH]c56)CC4)cccc3[nH]2)cc1`: the IC50 in assay [2] amounted to 1300 nM; in [4], 2800 nM.

As to `O=C(COc1cccc2[nH]c(=S)[nH]c12)N1CCN(c2cccc3[nH]c(C(F)(F)F)nc23)CC1`, the Activity in assay [1] was 24%.

Consider `CCc1ccc(-c2nc3c(N4CCN(CCOc5cccc6nc(C(F)(F)F)[nH]c56)CC4)cccc3[nH]2)cc1`, for which the figures for the IC50 in [2], in assay [4] and in assay [5] were 220 nM, 2300 nM and 5200 nM, respectively.

On to `FC(F)(F)c1nc2cccc(OCCN3CCN(c4cccc5[nH]c(=S)[nH]c45)CC3)c2[nH]1`, for which the Activity in assay [1] is 42%.

For `O=c1[nH]c2cccc(N3CCN(CCOc4cccc5[nH]c(=S)[nH]c45)CC3)c2[nH]c1=O`, the Activity in assay [1] was determined as 9%.

As for `Cn1c(C(F)(F)F)nc2c(N3CCN(CCOc4cccc5[nH]c(=S)[nH]c45)CC3)cccc21`, in [1], the Activity was 8%.

`FC(F)(F)C(F)(F)c1nc2c(N3CCN(CCOc4cccc5[nH]c(=S)[nH]c45)CC3)cccc2[nH]1`: the IC50 is 6300 nM in [2] and above 100000 nM in assay [5].

As for `FC(F)(F)c1nc2c(N3CCN(CCOc4ccc5[nH]c(=S)[nH]c5c4)CC3)cccc2[nH]1`, the IC50 in [2] turned out to be 4500 nM.

As for `CC(C)c1ccc(-c2nc3c(N4CCN(CCOc5cccc6nc(C(F)(F)F)[nH]c56)CC4)cccc3[nH]2)cc1`, the IC50 in assay [2] is 120 nM; in assay [4] it was 450 nM; in assay [5], 990 nM.

For `CC(C)(C)c1ccc(-c2nc3c(N4CCN(Cc5ccc6ccccc6c5)CC4)cccc3[nH]2)cc1`, in assay [1], the Activity came to 7%.

For the compound `S=c1[nH]c2cccc(OCCN3CCN(c4cccc5[nH]c(-c6ccccc6)nc45)CC3)c2[nH]1`, in assay [2], the IC50 came to 11000 nM.

With `FC(F)(F)c1nc2c(N3CCN(CCCOc4cccc5[nH]c(=S)[nH]c45)CC3)cccc2[nH]1`, the IC50 in [2] was 3300 nM. For the same compound, the affinity in assay [9], expressed as Ki, was 2.3 nM.

Take `FC(F)(F)c1nc2c(N3CCN(CCc4cccc5nc(C(F)(F)F)[nH]c45)CC3)cccc2[nH]1`: the Activity in assay [1] was determined as 26%.

Turning to `CC(C)(C)c1ccc(-c2nc3c(N4CCN(Cc5cccc6[nH]c(=O)[nH]c56)CC4)cccc3[nH]2)cc1`, the IC50 was found to be 8.7 nM in assay [2], 1500 nM in assay [3], 63 nM in [4] and 680 nM in [5].

As for `FC(F)(F)c1nc2c(N3CCN(CCCc4cccc5nc(C(F)(F)F)[nH]c45)CC3)cccc2[nH]1`, the Activity in [1] came to 42%.

As for `O=c1[nH]c2cccc(N3CCN(CCOc4cccc5[nH]c(=S)[nH]c45)CC3)c2[nH]1`, in [1], the Activity is 6%.

As to `Cc1cccc(-c2nc3c(N4CCN(CCOc5cccc6[nH]c(=S)[nH]c56)CC4)cccc3[nH]2)c1`, the Activity in [1] stood at 47%.
